For four compounds, inhibition of growth results are on record in ChEMBL document CHEMBL1629431, “Synthesis and antitumor activity of some 2, 3-disubstituted quinazolin-4(3H)-ones and 4, 6- disubstituted- 1, 2, 3, 4-tetrahydroquinazolin-2H-ones” (2010).

Common to all, as to format: functional
One experiment relates to HL-60(TB). Briefly: Growth inhibition of human HL-60(TB) cells at 10 uM after 48 hrs by coulter counter method. As to conditions: HL-60, 48 h, read-out: GI. The method in brief:
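Part of the NCI 60-cell-line single-high-dose panel. Cells were seeded at 6 × 10⁴ cells/mL with test solution in duplicate wells, alongside PBS/DMSO controls at identical dilutions. Plates were held 48 h at 37 °C in a humidified 5% CO₂ incubator. Cells were then diluted 10-fold in saline and counted by Coulter counter, with counts corrected for dilution. Results are percent growth of treated cells, reported as GI %.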

In a further experiment the test system is K562. Description: Growth inhibition of human K562 cells at 10 uM after 48 hrs by coulter counter method. As to conditions: K562, 48 h, read-out: GI. In outline:
(§1)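 Single high-dose NCI 60-cell-line panel screen across nine tumor subpanels. Test solutions (0.2 mL) were added in duplicate to wells holding 1.8 mL of culture at 6 × 10⁴ cells/mL. Controls got PBS and DMSO at identical dilutions. Incubation was 48 h at 37 °C in humidified 5% CO₂. Cells were diluted 10-fold in saline, Coulter-counted and dilution-corrected. Results were expressed as percent growth inhibition versus control.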

A further experiment concerns MOLT-4. Description: Growth inhibition of human MOLT4 cells at 10 uM after 48 hrs by coulter counter method. The note with it: MOLT-4, 48 h, read-out: GI. In outline: as §1
The nature of experiment [1]: Growth inhibition of human […] cells at 10 uM after 48 hrs by coulter counter method. The note with it: read-out: GI. In outline:
as §1

Another experiment relates to A549. Description: Growth inhibition of human A549 cells at 10 uM after 48 hrs by coulter counter method. As to conditions: A549, 48 h, read-out: GI. In outline: as §1
A further experiment has as its system HOP-92. Briefly: Growth inhibition of human HOP92 cells at 10 uM after 48 hrs by coulter counter method. The note with it: HOP-92, 48 h, read-out: GI. In outline:
as §1

For another experiment, the system named is NCI-H226. Briefly: Growth inhibition of human NCI-H226 cells at 10 uM after 48 hrs by coulter counter method. The note with it: NCI-H226, 48 h, read-out: GI. In outline:
as §1

For the next experiment, the system named is NCI-H23. Description: Growth inhibition of human NCI-H23 cells at 10 uM after 48 hrs by coulter counter method. As to conditions: NCI-H23, 48 h, read-out: GI. The method in brief:
as §1

In the next experiment the test system is NCI-H522. Briefly: Growth inhibition of human NCI-H522 cells at 10 uM after 48 hrs by coulter counter method. The note with it: NCI-H522, 48 h, read-out: GI. The method in brief: as §1
For a further experiment, the system named is COLO 205. Description: Growth inhibition of human COLO205 cells at 10 uM after 48 hrs by coulter counter method. As to conditions: COLO 205, 48 h, read-out: GI. In outline: as §1
The test system of a further experiment is HCT-116. Description: Growth inhibition of human HCT116 cells at 10 uM after 48 hrs by coulter counter method. As to conditions: HCT-116, 48 h, read-out: GI. The method in brief:
as §1

For a further experiment, the system named is KM12. Briefly: Growth inhibition of human KM12 cells at 10 uM after 48 hrs by coulter counter method. As to conditions: KM12, 48 h, read-out: GI. In outline:
as §1

Another experiment concerns SF-268. Briefly: Growth inhibition of human SF268 cells at 10 uM after 48 hrs by coulter counter method. The note with it: SF-268, 48 h, read-out: GI. In outline:
as §1

The subject of another experiment is SF-539. Description: Growth inhibition of human SF539 cells at 10 uM after 48 hrs by coulter counter method. As to conditions: SF-539, 48 h, read-out: GI. The method in brief: as §1
The next experiment concerns SNB-75. Briefly: Growth inhibition of human SNB75 cells at 10 uM after 48 hrs by coulter counter method. The note with it: SNB-75, 48 h, read-out: GI. The method in brief:
as §1

The test system of a further experiment is U-251. Briefly: Growth inhibition of human U251 cells at 10 uM after 48 hrs by coulter counter method. As to conditions: U-251, 48 h, read-out: GI. The method in brief: as §1
For a further experiment, the system named is M14. Briefly: Growth inhibition of human M14 cells at 10 uM after 48 hrs by coulter counter method. The note with it: M14, 48 h, read-out: GI. The method in brief: as §1
A further experiment has as its system SK-MEL-2. Briefly: Growth inhibition of human SK-MEL-2 cells at 10 uM after 48 hrs by coulter counter method. As to conditions: SK-MEL-2, 48 h, read-out: GI. In outline: as §1
The subject of another experiment is SK-MEL-28. Briefly: Growth inhibition of human SK-MEL-28 cells at 10 uM after 48 hrs by coulter counter method. As to conditions: SK-MEL-28, 48 h, read-out: GI. The method in brief: as §1
The next experiment concerns UACC-62. Description: Growth inhibition of human UACC62 cells at 10 uM after 48 hrs by coulter counter method. As to conditions: UACC-62, 48 h, read-out: GI. In outline: as §1
Another experiment has as its system IGROV-1. Briefly: Growth inhibition of human IGROV1 cells at 10 uM after 48 hrs by coulter counter method. The note with it: IGROV-1, 48 h, read-out: GI. The method in brief:
as §1

A further experiment deals with OVCAR-4. Description: Growth inhibition of human OVCAR4 cells at 10 uM after 48 hrs by coulter counter method. As to conditions: OVCAR-4, 48 h, read-out: GI. The method in brief:
as §1

Another experiment has as its system OVCAR-8. Briefly: Growth inhibition of human OVCAR8 cells at 10 uM after 48 hrs by coulter counter method. As to conditions: OVCAR-8, 48 h, read-out: GI. The method in brief:
as §1

The next experiment relates to SK-OV-3. Briefly: Growth inhibition of human SKOV3 cells at 10 uM after 48 hrs by coulter counter method. The note with it: SK-OV-3, 48 h, read-out: GI. The method in brief:
as §1

A further experiment concerns 786-0. Briefly: Growth inhibition of human 786-0 cells at 10 uM after 48 hrs by coulter counter method. As to conditions: 786-0, 48 h, read-out: GI. In outline:
as §1

The next experiment deals with CAKI-1. Description: Growth inhibition of human Caki1 cells at 10 uM after 48 hrs by coulter counter method. As to conditions: CAKI-1, 48 h, read-out: GI. In outline:
as §1

The test system of the next experiment is SN12C. Briefly: Growth inhibition of human SN12C cells at 10 uM after 48 hrs by coulter counter method. As to conditions: read-out: GI. In outline:
as §1

The next experiment concerns UO-31. Description: Growth inhibition of human UO31 cells at 10 uM after 48 hrs by coulter counter method. The note with it: UO-31, 48 h, read-out: GI. The method in brief:
as §1

The test system of the next experiment is PC-3. Description: Growth inhibition of human PC3 cells at 10 uM after 48 hrs by coulter counter method. As to conditions: PC-3, 48 h, read-out: GI. The method in brief:
as §1

For the next experiment, the system named is MCF7. Description: Growth inhibition of human MCF7 cells at 10 uM after 48 hrs by coulter counter method. As to conditions: MCF7, 48 h, read-out: GI. In outline:
as §1

The subject of another experiment is MDA-MB-231. Briefly: Growth inhibition of human MDA-MB-231 cells at 10 uM after 48 hrs by coulter counter method. The note with it: MDA-MB-231, 48 h, read-out: GI. In outline: as §1
The nature of experiment [2]: Growth inhibition of human Hs 578T cells at 10 uM after 48 hrs by coulter counter method. As to conditions: read-out: GI. In outline: as §1
For another experiment, the system named is T47D. Briefly: Growth inhibition of human T47D cells at 10 uM after 48 hrs by coulter counter method. As to conditions: read-out: GI. The method in brief: as §1
The subject of another experiment is MDA-MB-468. Briefly: Growth inhibition of human MDA-MB-468 cells at 10 uM after 48 hrs by coulter counter method. As to conditions: MDA-MB-468, 48 h, read-out: GI. In outline: as §1
A further experiment concerns SF-295. Description: Growth inhibition of human SF295 cells at 10 uM after 48 hrs by coulter counter method. As to conditions: SF-295, 48 h, read-out: GI. In outline: as §1
A further experiment deals with CCRF-CEM. Description: Growth inhibition of human CCRF-CEM cells at 10 uM after 48 hrs by coulter counter method. As to conditions: read-out: GI. The method in brief:
as §1

The test system of the next experiment is SR. Description: Growth inhibition of human SR cells at 10 uM after 48 hrs by coulter counter method. As to conditions: read-out: GI. In outline: as §1
The next experiment relates to HT-29. Description: Growth inhibition of human HT-29 cells at 10 uM after 48 hrs by coulter counter method. As to conditions: HT-29, 48 h, read-out: GI. In outline: as §1
In a further experiment the test system is BT-549. Briefly: Growth inhibition of human BT549 cells at 10 uM after 48 hrs by coulter counter method. As to conditions: BT-549, 48 h, read-out: GI. The method in brief: as §1

Consider `CSc1nc2ccccc2c(=O)n1-c1ccc(Cl)cc1`, for which the inhibition of growth at 10 µM in the experiment on HL-60(TB) worked out at 32%; in the experiment with K562, 44.1%; with MOLT-4, 31.4%; in [1], 35.8%; in the experiment with A549, 30%; with HOP-92, 30%. The inhibition of growth at 10 µM with NCI-H226, in the experiment with NCI-H23, in the experiment on NCI-H522, in the experiment on COLO 205, in the experiment with HCT-116 and in the experiment on KM12 was 30% each time. Further, the inhibition of growth at 10 µM in the experiment on SF-268, with SF-539, in the experiment with SNB-75, with U-251, in the experiment on M14 and in the experiment with SK-MEL-2 was 30% throughout. Besides, the inhibition of growth at 10 µM in the experiment on SK-MEL-28, in the experiment on UACC-62, in the experiment on IGROV-1, in the experiment with OVCAR-4, with OVCAR-8 and with SK-OV-3 was 30% each time. For the same compound, the inhibition of growth at 10 µM in the experiment on 786-0 is 30%; with CAKI-1 it was 30%; in the experiment with SN12C, 30%; with UO-31 it was 30%; in the experiment with PC-3 it was 50.3%; with MCF7 it was 30%. For the same compound, the inhibition of growth at 10 µM was determined as 30% in the experiment on MDA-MB-231, 30% in [2], 47% in the experiment on T47D and 30% in the experiment with MDA-MB-468.
`COc1ccc(-n2c(Nc3cc(O)[nH]c(=O)n3)nc3ccccc3c2=O)cc1`: the inhibition of growth at 10 µM in the experiment on SF-295 is 80.8%.
Still for that read-out and setting: as for `CCn1c(Nc2cc(O)nc(S)n2)nc2ccccc2c1=O`, the figure is 59.9%.
Turning to `COc1ccc(C2NC(=O)Nc3ccc(C(=O)Nc4ccccn4)cc32)cc1` (stereo not drawn), the inhibition of growth at 10 µM in the experiment with CCRF-CEM, with HL-60(TB), in the experiment with K562, with MOLT-4, in the experiment with SR and in the experiment on A549 was 30% each time. Further, the inhibition of growth at 10 µM in the experiment with HOP-92, in the experiment with NCI-H226, in the experiment with NCI-H23, in the experiment on NCI-H522, in the experiment on COLO 205 and with HCT-116 was 30% throughout. The inhibition of growth at 10 µM in the experiment with HT-29, in the experiment on KM12, in the experiment on SF-268, in the experiment with SF-539, in the experiment on SNB-75 and in the experiment with U-251 was 30% in each case. The inhibition of growth at 10 µM with M14, with SK-MEL-2, in the experiment with SK-MEL-28, in the experiment with UACC-62, in the experiment on IGROV-1 and in the experiment with OVCAR-4 was 30% each time. In addition, the inhibition of growth at 10 µM in the experiment on OVCAR-8 turned out to be 30%; with SK-OV-3 it was 30%; with 786-0, 30%; with CAKI-1 it was 30%; in the experiment on SN12C, 30%; in the experiment with UO-31, 34.3%. For the same compound, the inhibition of growth at 10 µM with PC-3 is 30%; in the experiment on MCF7, 30%; in the experiment on MDA-MB-231 it was 30%; in [2], 30%; with BT-549, 30%; with T47D, 37.6%. Also, in the experiment with MDA-MB-468, the inhibition of growth at 10 µM is 30%.
